Tests used:
[1] = test system: A549; assay: Cytotoxicity against human A549 cells by sulforhodamine B assay; type: functional, cell-based
[2] = test system: SK-OV-3; assay: Cytotoxicity against human SKOV3 cells by sulforhodamine B assay; type: functional, cell-based
[3] = test system: SK-MEL-2; assay: Cytotoxicity against human SK-MEL-2 cells by sulforhodamine B assay; type: functional, cell-based
[4] = test system: HUVEC; assay: Cytotoxicity against HUVEC by sulforhodamine B assay; type: cell-based; conditions: Homo sapiens
[5] = test system: BV-2; assay: Anti-neuroinflammatory activity in mouse BV2 cells assessed as inhibition of LPS-induced NO production pretreated for 30 mins before LPS-stimulation measured after 24 hrs by Griess reaction; type: functional, cell-based
Method in brief: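 Murine BV-2 microglia activated with LPS; NO output was estimated from nitrite, its soluble oxidation product, measured in the culture medium with the Griess reaction. The value is the IC50 for lowering that nitrite.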

[6] = Cytotoxicity against LPS-stimulated mouse BV2 cells assessed as cell viability after 24 hrs by MTT assay relative to control; type: cell-based, BV-2; conditions: read-out: Activity
[7] = test system: HUVEC; assay: Selectivity index, ratio of IC50 for HUVEC to IC50 for human SKMEL2 cells

| SMILES | IC50 [1] | IC50 [2] | IC50 [3] | IC50 [4] | IC50 [5] | viability at 24 h [6] | Ratio IC50 [7] |
| --- | --- | --- | --- | --- | --- | --- | --- |
| COc1ccc(C[C@@H](CO)Oc2ccc(CCCO)cc2OC)cc1OC [LIGRAMINOL D] | 8.28 µM | > 10 µM | > 10 µM | 22.6 µM | 18.4 µM | 98.4% | – |
| COc1cc([C@@H]2c3cc4c(cc3[C@@H](O[C@@H]3O[C@@H]5CO[C@@H](C)O[C@H]5[C@H](O)[C@H]3O)[C@H]3COC(=O)[C@H]23)OCO4)cc(OC)c1O [ETOPOSIDE] | 0.44 µM | 1.31 µM | 0.41 µM | 1.86 µM | – | – | – |
| COc1ccc([C@H]2O[C@H](c3cc(OC)c(OC)c(OC)c3)[C@@H](C)[C@@H]2C)cc1OC | > 10 µM | > 10 µM | > 10 µM | – | 125 µM | 87.3% | – |
| COc1cc([C@H](O)[C@H](CO)Oc2ccc(CCCO)cc2OC)ccc1O | > 10 µM | > 10 µM | > 10 µM | – | 53 µM | 96.7% | – |
| COc1cc([C@@H]2O[C@@H](c3cc(OC)c(O)c(OC)c3)[C@H](CO[C@@H]3O[C@H](CO)[C@@H](O)[C@H](O)[C@H]3O)[C@H]2CO)cc(OC)c1O [LIGRAMINOL B] | > 10 µM | > 10 µM | > 10 µM | – | 23 µM | 84.4% | – |
| COc1ccc([C@H]2O[C@@H](c3ccc(OC)c(OC)c3)[C@H](C)[C@H]2C)cc1OC [VERAGUENSIN] | > 10 µM | > 10 µM | > 10 µM | – | 48.4 µM | 104% | – |
| C/C=C\c1ccc(O[C@H](C)[C@H](OC(C)=O)c2ccc(OC)c(OC)c2)c(OC)c1 [LIGRAMINOL C] | 9.54 µM | > 10 µM | > 10 µM | 25.9 µM | 16.2 µM | 90.5% | – |
| COc1ccc([C@H]2O[C@H](c3cc(OC)c(OC)c(OC)c3)[C@@H](C)[C@H]2C)cc1OC [LIGRAMINOL A] | 6.92 µM | 9.44 µM | 4.53 µM | 27.2 µM | 21.5 µM | 88.6% | 6 |
| C/C=C/c1cc(OC)c(O[C@H](C)[C@H](O)c2cc(OC)c(OC)c(OC)c2)c(OC)c1 | > 10 µM | > 10 µM | > 10 µM | – | > 200 µM | 101% | – |
| COc1ccc([C@H]2O[C@H](c3ccc(OC)c(OC)c3)[C@@H](C)[C@H]2C)cc1OC [GANSCHISANDRINE] | > 10 µM | > 10 µM | > 10 µM | – | 76 µM | 104% | – |
| COc1cc(C[C@H](CO)Oc2ccc(CCCO)cc2OC)ccc1O [LIGRAMINOL E] | > 10 µM | > 10 µM | > 10 µM | – | > 200 µM | 97.1% | – |
| COc1cc([C@@H](O)[C@@H](CO)Oc2ccc(CCCO)cc2OC)ccc1O | > 10 µM | > 10 µM | > 10 µM | – | 52 µM | 97.5% | – |
| C/C=C/c1cc(OC)c(O[C@H](C)[C@H](O)c2ccc(OC)c(OC)c2)c(OC)c1 | > 10 µM | > 10 µM | > 10 µM | – | 176 µM | 102% | – |
| CNC(=N)NCCC[C@H](N)C(=O)O [TILARGININE] | – | – | – | – | 15.4 µM | 98.7% | – |

Reference: ChEMBL document CHEMBL1926650, “Bioactive lignans from the rhizomes of Acorus gramineus” (J Nat Prod, 2011)
